# Activity calls are given as the source filed them. No cut-off for these calls is given here.
# Assays:
# Candida albicans [1] = test: Synergistic antifungal activity against drug resistant Candida albicans DF2672R after 24 hrs in presence of terbinafine by checkerboard assay; type: functional
# In short: (§1)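 Checkerboard combination of each compound with a second antifungal, following a previously reported procedure. FIC = MIC of A in combination/MIC of A alone + MIC of B in combination/MIC of B alone.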
# Candida albicans [2] = test: Antifungal activity against drug resistant Candida albicans DF2672R measured after 27 passages by two fold serial dilution method; type: functional
# In short: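 Serial passage: cells from duplicate tubes at 0.5× MIC adjusted to ~5×10^3 CFU/mL and used as the inoculum for the next broth microdilution MIC, 24 h at 35 °C. Repeated for 27–30 passages, with biological replicates.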
# Klebsiella pneumoniae = test: Antibacterial activity against Klebsiella pneumoniae DM4299 by two fold serial dilution method; type: functional
# In short: (§2)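 Broth microdilution (CLSI, minor modifications) in Sabouraud dextrose, Mueller−Hinton or RPMI 1640 broth; two-fold serial dilutions of compound from stock to final 100 to 0.78 μg/mL. MIC taken as lowest concentration giving no visible growth.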
# [3] = Selectivity index, ratio of IC50 for human corneal fibroblasts to MIC for drug resistant Candida albicans DF2672R
# Staphylococcus aureus [4] = test: Antibacterial activity against Staphylococcus aureus DM4001R by two fold serial dilution method; type: functional; in short: as §2
# Candida albicans [5] = test: Antifungal activity against drug resistant Candida albicans DF2672R infected C57BL6 mouse cornea at 0.2% administered topically for every 20 mins during the first hour and every 1 hr during the next 6 hrs by serial dilution method; type: functional
# In short: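 C57BL6 mice aged 7–8 weeks (19–23 g), immunosuppressed with cyclophosphamide 100 mg/kg ip at 4 days and 1 day before infection and on day 1 after. Left cornea scratched under xylazine/ketamine, then 20 μL of ~5×10^7 CFU/mL yeast in PBS applied. Treatment started 1 day later; PBS served as control; four mice per group. Corneal fungal load counted by serial dilution plating on SDA.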
# Bacillus cereus = test: Antibacterial activity against Bacillus cereus ATCC11778 by two fold serial dilution method; type: functional; in short: as §2
# Candida albicans [6] = test: Synergistic antifungal activity against drug resistant Candida albicans DF2672R after 24 hrs in presence of itraconazole by checkerboard assay; type: functional; in short: as §1
# Lipid bilayer = test: Induction of membrane permiablization in calcein loaded DOPC/DOPE/PI large unilamellar vesicles assessed as calcein leakage at 1:4 compound to lipid ratio after 1 to 2 hrs by fluorescence assay relative to control
# In short: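 LUVs (DOPC/DOPE/PI 2:1:1 with 15 wt % ergosterol, about 100 nm) made by film hydration and extrusion, loaded with 80 mM calcein in HEPES buffer pH 7.4. Free dye removed by G-50 column. Compound added in 0.5% DMF at 50 μM final phospholipid. Emission read at 520 nm (excitation 490 nm); leakage normalized to 1% Triton X-100.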
# Candida albicans [7] = test: Synergistic antifungal activity against drug resistant Candida albicans DF2672R after 24 hrs in presence of miconazole by checkerboard assay; type: functional; in short: as §1
# Aspergillus brasiliensis = test: Antifungal activity against Aspergillus brasiliensis TCC16404 after 48 hrs by two fold serial dilution method; type: functional; settings: TCC16404, 48 h
# In short: (§3)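 Moulds grown on potato dextrose agar, 30 °C, 4 days; inoculum adjusted to about 5×10^3 CFU/mL. Two-fold serial dilutions in RPMI-1640 broth, 100 to 0.78 μg/mL final, mixed with equal volume of cell suspension; incubated 30 °C, 48 h. MIC = lowest concentration inhibiting growth, judged visually and by OD530.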
# Aspergillus fumigatus = test: Antifungal activity against Aspergillus fumigatus TCC MYA3626 after 48 hrs by two fold serial dilution method; type: functional; settings: TCC MYA3626, 48 h; in short: as §3
# Fusarium solani = test: Antifungal activity against Fusarium solani 46492 after 48 hrs by two fold serial dilution method; type: functional; settings: Fusarium solani, 46492, 48 h; in short: as §3
# [8] = Cytotoxicity against human corneal fibroblasts assessed as cell viability at 100 uM after 4 hrs by LDH assay relative to control; type: cell-based, Corneal fibroblast; settings: read-out: Activity
# In short: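 LDH release assay on human corneal fibroblasts seeded at 10000 cells per well, exposed to a range of compound concentrations up to 100 μM. 1% Triton X-100 served as positive control and 0.5% DMSO as negative control; biological replicates.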
# Pseudomonas aeruginosa = test: Antibacterial activity against Pseudomonas aeruginosa DM23155 by two fold serial dilution method; type: functional; in short: as §2
# Candida albicans [9] = test: Fungicidal activity against drug resistant Candida albicans DF2672R at 1 time MIC after 24 hrs by time kill assay; type: functional
# In short: (§4)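 Cells at 10^5–10^6 CFU/mL exposed to 1×, 2×, 4× or 8× MIC at 35 °C. Samples taken at 0.5, 1, 2, 4, 8 and 24 h, serially diluted in PBS and plated on SDA. CFU counted after 24 h at 35 °C; biological replicates.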
# Aspergillus flavus = test: Antifungal activity against Aspergillus flavus TCC MYA3631 after 48 hrs by two fold serial dilution method; type: functional; settings: TCC MYA3631, 48 h; in short: as §3
# Candida albicans [10] = test: Synergistic antifungal activity against drug resistant Candida albicans DF2672R after 24 hrs in presence of amphotericin B by checkerboard assay; type: functional; in short: as §1
# Staphylococcus aureus [11] = test: Antibacterial activity against methicillin resistant Staphylococcus aureus DM21455 by two fold serial dilution method; type: functional
# In short: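 Broth microdilution per CLSI guidelines with minor modifications, run in Mueller−Hinton broth; MIC is the lowest concentration giving no visible growth.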
# Candida albicans [12] = test: Antifungal activity against Candida albicans DF1976R after 24 hrs by two fold serial dilution method; type: functional
# In short: (§5)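 Candida grown on Sabouraud dextrose agar at 35 °C for 24 h, adjusted to ~5×10^3 CFU/mL. Two-fold dilutions from 100 to 0.78 μg/mL in Sabouraud dextrose broth, incubated at 35 °C for 24 h. MIC is the lowest concentration inhibiting growth by eye and by OD600. CLSI-based with minor modifications.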
# Candida albicans [13] = test: Potency index, ratio of natamycin concentration to compound concentration for antifungal activity against drug resistant Candida albicans DF2672R infected C57BL6 mouse; type: functional
# Candida albicans [14] = test: Synergistic antifungal activity against drug resistant Candida albicans DF2672R after 24 hrs in presence of posaconazole by checkerboard assay; type: functional; in short: as §1
# Fusarium oxysporum = test: Antifungal activity against Fusarium oxysporum 64530 after 48 hrs by two fold serial dilution method; type: functional; settings: Fusarium oxysporum, 64530, 48 h; in short: as §3
# [15] = Selectivity index, ratio of HC50 for New Zealand white rabbit RBC to MIC for Candida albicans ATCC 10231
# Candida albicans [16] = test: Antifungal activity against Candida albicans ATCC11651 after 24 hrs by two fold serial dilution method; type: functional; settings: ATCC11651, 24 h; in short: as §5
# Candida albicans [17] = test: Induction of membrane permiablization in drug resistant Candida albicans DF2672R at 4 times MIC after 1 to 2 hrs by SYTOX green dye based spectrofluorometric assay; type: functional
# In short: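 Overnight cultures washed and resuspended in PBS at OD600 0.2, then loaded with 0.3 μM SYTOX Green in the dark. After the signal stabilised, compound in PBS/DMF was added (final DMF 0.5%; 0.5% DMF as control). Fluorescence (ex 504/em 523 nm) followed continuously for 1–2 h; biological replicates.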
# Candida albicans [18] = test: Fungicidal activity against drug resistant Candida albicans DF2672R at 4 times MIC after 1 hr by time kill assay relative to control; type: functional; in short: as §4
compound,measurement,setting,value
COc1c(OCC(O)CNC(=N)N)cc2oc3cc(OCC(O)CNC(=N)N)c(CC=C(C)C)c(O)c3c(=O)c2c1CC=C(C)C (configuration not stated),fractional inhibitory concentration index (FICI),Candida albicans [1],0.44
same,Activity,Candida albicans [2],Active
same,MIC,Klebsiella pneumoniae,25 to 50 µg/mL
same,Selectivity Index,[3],41 - 82
same,MIC,Staphylococcus aureus [4],1.56 to 3.13 µg/mL
same,Activity,Candida albicans [5],92.8%
same,MIC,Bacillus cereus,1.56 to 3.13 µg/mL
same,fractional inhibitory concentration index (FICI),Candida albicans [6],1.28
same,Activity,Lipid bilayer,75.6%
same,fractional inhibitory concentration index (FICI),Candida albicans [7],0.88
same,MIC,Aspergillus brasiliensis,3.13 µg/mL
same,MIC,Aspergillus fumigatus,6.25 µg/mL
same,MIC,Fusarium solani,3.13 µg/mL
same,"viability at 4 h, 100 µM",[8],44.4%
same,MIC,Pseudomonas aeruginosa,25 to 50 µg/mL
same,Activity,Candida albicans [9],Active
same,MIC,Aspergillus flavus,6.25 µg/mL
same,fractional inhibitory concentration index (FICI),Candida albicans [10],1.28
same,MIC,Staphylococcus aureus [11],1.56 to 3.13 µg/mL
same,MIC,Candida albicans [12],0.78 µg/mL
same,Ratio,Candida albicans [13],25
same,fractional inhibitory concentration index (FICI),Candida albicans [14],1.06
same,MIC,Fusarium oxysporum,3.13 µg/mL
same,Selectivity Index,[15],61
same,MIC,Candida albicans [16],0.78 µg/mL
same,Activity,Candida albicans [17],Active
same,Activity,Candida albicans [18],99.9%
